FLuc act counter = firefly luciferase counter-screen for stimulation assays; P08659; ATPlite luciferase biochemical, luminescence, 10 min; 0 = ATP-free wells, 1 = DMSO control; activation factor at 10 µM; 200,000 tested, under 10 active;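 active = luciferase activation factor, scaled between plate controls, of at least 2 with compound at 10 µM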
Target sequence (P08659 whole entry, looked up): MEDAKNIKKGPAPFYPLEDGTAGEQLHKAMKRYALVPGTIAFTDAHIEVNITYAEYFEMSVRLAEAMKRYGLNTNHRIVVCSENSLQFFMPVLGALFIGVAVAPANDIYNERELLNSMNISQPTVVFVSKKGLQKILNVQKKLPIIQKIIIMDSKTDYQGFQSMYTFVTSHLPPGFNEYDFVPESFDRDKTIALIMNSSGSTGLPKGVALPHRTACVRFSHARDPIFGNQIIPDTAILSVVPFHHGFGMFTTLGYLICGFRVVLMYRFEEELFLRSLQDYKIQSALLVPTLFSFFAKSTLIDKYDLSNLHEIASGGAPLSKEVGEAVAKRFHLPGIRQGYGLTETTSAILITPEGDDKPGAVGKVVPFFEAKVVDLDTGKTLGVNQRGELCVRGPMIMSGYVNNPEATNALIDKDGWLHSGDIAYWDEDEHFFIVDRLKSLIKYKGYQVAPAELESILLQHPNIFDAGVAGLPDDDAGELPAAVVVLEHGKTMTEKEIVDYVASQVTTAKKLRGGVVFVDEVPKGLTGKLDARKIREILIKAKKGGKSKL
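Assay system – cell-free luciferase reagent · Medium – PBS-based ATP solution · Dosing – test compounds dosed from 2 mM stocks in 100% DMSO · Timing – 10 min, room temperature · Technique – light output (luminescence) · Measure – luminescence gain marking luciferase activators · Controls – No-ATP low control, compound-free enzyme-plus-ATP high control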
APP 5'UTR act = APP 5'UTR luciferase reporter activation | activation, % at 2 µM | hit rate 1% among 190,000 | SH-SY5Y APP 5'UTR luciferase reporter, luminescence; zero percent = DMSO vehicle wells;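 active = activation above a set limit, based on mean plus 3 SD of controls, cut at about 140% in these data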
FLuc inh counter = counter-screen for luciferase assay inhibitors: firefly luciferase inhibition | P08659 | ATPLite firefly luciferase biochemical luminescence, 10 min | inhibition, % at 10 µM | hit rate 1.5% among 200,000;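 active = inhibition above about 50% when tested at 10 µM, limit read from the data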
STAT1 act = activators of IFN-gamma induced STAT1 signaling | NIH 3T3 STAT1-luciferase reporter, luminescence; 100% = IFN-gamma alone, no compound | activation (% of control), % at 5.5 µM | hit rate 2.6% among 200,000 | AID 932;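 active = activation above the screen-wide mean activation plus 3 SD, cut at about 130% in these data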;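 also: raw ratio to IFN-gamma control signal so 100% means no change and 0% no light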
NF-kB neuron act = NF-kB expression increase, human neuronal cells; NF-kB reporter expression; hits give high values; fold change at 12.5 µM; hit rate 1.6% among 190,000; in the data active = fold change above about 3.3
STAT1 act conf = confirmation of STAT1 signaling activators. activation (% of control), % at 5.7 µM. AID 1262. NIH 3T3 STAT1-luciferase reporter, IFN-gamma potentiation, luminescence; 100% = IFN-gamma EC80 alone, no compound. shares compounds with STAT1 act. hit rate 97% among 1,200;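 active = activation above a set limit carried over from the earlier primary STAT1 screen, cut at about 140% in these data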;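 also: simple ratio to median IFN-gamma plus DMSO wells so 0% means no light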
NFkB act = NF-kappaB activation in STAT1 activator counter-screen; activation (% of control), % at 5.7 µM; shares compounds with STAT1 act; AID 1306; HEK293T NF-kB luciferase reporter, TNF-alpha stimulated, luminescence; 100% = TNF-alpha with vehicle only; hit rate 43% among 1,200;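 active = activation above the mean of solvent-only control wells plus 3 SD, set per campaign, cut at about 130% in these data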;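 also: TNF-alpha given at a submaximal dose yielding about 80% of full reporter signal; values are well signal over median control so 100% means no change and 0% no light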
STAT3 act 2 = counter-screen for STAT1 activators: human STAT3 activation; shares compounds with STAT1 act; U3A cells STAT3-luciferase reporter, IL-6, luminescence; cells lack STAT1; 100 = IL-6 alone, no compound effect; activation (% of control), % at 5.7 µM; hit rate 46% among 1,200;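 active = activation above the solvent-only control well mean plus 3 SD, set per plate batch, cut at about 110% in these data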;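 also: 0% = no luminescence and 100% = median IL-6 plus DMSO wells; higher means more STAT3 reporter activation so hits are non-selective activators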
An asterisk follows results filed as active; / = not tested or not shown. Compounds with a hit are over-represented: about 4.1% of the library has one in this group of screens.

SMILES	FLuc act counter	APP 5'UTR act	FLuc inh counter	STAT1 act	NF-kB neuron act	STAT1 act conf	NFkB act	STAT3 act 2
COc1cc(/C=N/O)ccc1OCc1ccccc1Cl	0.6	186*	37	182*	7.2*	191*	125	120*
O=C(O)c1cc(N/N=C/C=C/c2ccccc2)ccc1Cl	0.9	179*	10	158*	6.1*	210*	152*	127*
Cc1ccccc1/C(N)=N/OC(=O)c1ccc(F)cc1	0.1	80	92*	183*	/	174*	135*	106
CCOC(=O)c1[nH]c(C)c(C(=O)c2ccc(C)cc2)c1C	1	-95	-2	117	1.9	/	/	/
O=C(Nc1ccccc1)N1CCN(c2ncccn2)CC1	1	-6	-4	102	0.97	/	/	/
Cc1ccc(-c2nc3sc4c(c3c(=O)n2N)CCCC4)cc1	0.9	143*	12	178*	5.1*	224*	143*	105
NC(=O)CN1CCN(c2ccccc2F)CC1	1	-7	-2	100	0.93	/	/	/
CC(=O)c1c(C)[nH]c(C2=NNC(=NC(C)(C)C)SC2)c1C	0.8	46	15	118	2.9	/	/	/
Cc1c(C(=O)N2CCc3ccccc32)oc2c1C(=O)CC(C)(C)C2	0.9	34	8	157*	2.8	180*	134*	113*
O=C(Nc1ccccc1C(F)(F)F)c1ccc(CN2CCC(Cc3ccccc3)CC2)cc1	1.1	-9	-7	95	0.94	/	/	/
COc1ccc(-c2ccn(-c3cccc(F)n3)n2)cc1	1	138*	2	154*	0.87	178*	133	122*
COc1ccc(-c2csc(NC(=O)c3ccco3)n2)cc1	0.8	137*	16	153*	4.2*	164*	127	99
Cc1cc(N2C(=O)C(O)=C(C(=O)c3ccc(C)o3)C2c2cccs2)no1 (stereo unspecified)	1	-7	-3	94	1.1	/	/	/
O=C(NNC(=O)c1ccccc1Br)c1ccc(Cl)cc1	0.9	1	10	108	1.6	/	/	/
Cc1cccc(C(=O)n2c(=S)nc3ccccn32)c1	0.1	122	91*	192*	4.4*	430*	185*	127*
O=C(N/N=C/c1c[nH]c2ccccc12)c1cc(-c2ccccc2)n[nH]1	1	-7	4	103	0.54	/	/	/
O=C(Nc1nccs1)c1ccc(Br)o1	0.9	41	8	106	1.4	/	/	/
Cc1cccc2nc(CSc3ccccc3N)cn12	/	132	/	140*	4.6*	/	/	/
CCOC(=O)c1c(C)[nH]c(C=Nc2ccccc2)c1O	1	7	-4	105	1.1	/	/	/
COc1ccc(NC(=O)c2ccc(COc3ccccc3OC)o2)cc1OC	0.9	20	8	98	0.62	/	/	/
CC(=O)Nc1ccc(S(=O)(=O)Nc2cccc(-c3csc(C)n3)c2)cc1	1.1	1	-10	87	/	/	/	/
CN(/N=C/c1ccncc1)c1cnc2ccccc2n1	0.4	181*	56*	153*	3.7*	195*	130	124*
C=CCn1c(SCC(=O)Nc2cc(C)on2)nc2sc3c(c2c1=O)CCCC3	1	24	-3	103	0.67	/	/	/
Nc1cccc(C(=O)OCC(=O)c2ccccc2)c1	0.3	114	69*	181*	1.2	181*	121	117*
Cc1c(/C=N\NC(=O)c2ccc(F)cc2)cnn1C	1	2	3	100	1.2	/	/	/
SMILES	FLuc act counter	APP 5'UTR act	FLuc inh counter	STAT1 act	NF-kB neuron act	STAT1 act conf	NFkB act	STAT3 act 2
O=C(CSc1ccccn1)Nc1nc2ccccc2s1	1	1	-3	112	1.9	/	/	/
Cc1ccnc(NC(=S)NC(=O)c2cccs2)c1	0.1	130	87*	237*	3.7*	263*	166*	132*
O=C(Nc1ccc(NC(=O)c2cccs2)cn1)c1ccccc1	0.8	136*	17	153*	3.8*	201*	133	115*
CN(C)c1ccc(/C=C/c2nnnn2-c2ccccc2)cc1	0.9	132	10	172*	3.9*	187*	134*	118*
O=C(COC(=O)c1n[nH]c2ccccc12)NC(=O)NC1CCCC1	1.1	-10	-6	101	0.99	/	/	/
Clc1ccc2nc(N3CCCCC3)sc2c1	0.7	173*	26	166*	4.9*	207*	138*	104
Cc1nc(NC(=O)c2cccs2)ccc1Br	0.8	133	22	161*	6.3*	201*	131	123*
CCOC(=O)N1CCN(S(=O)(=O)c2cc(Cl)ccc2Cl)CC1	1	-10	-5	111	0.9	/	/	/
CCc1nnc(NC(=O)CSc2nnc(CNc3cccc(C)c3)n2-c2ccccc2)s1	1	-1	-2	107	1.2	/	/	/
CCn1c(C(=O)O)c(CC(=O)NC2CCCCCC2)c2ccccc21	1	1	-2	96	1.3	/	/	/
O=c1nc2c(O)cccn2c2c1c(=O)[nH]c1ccccc12	1	4	0	107	1.5	/	/	/
O=C(CCCc1ccccc1)N1CCc2ccccc21	0.5	70	52*	180*	7.7*	221*	137*	115*
COc1ccc2nc(Nc3ccc4c(c3)OCO4)sc2c1	0.9	75	13	152*	2	162*	128	100
COc1c(C)cc(C(=O)C2CCCN(C(=O)c3ccoc3)C2)cc1C (stereo unspecified)	0.9	0	14	110	1.2	/	/	/
C/C(=N\Nc1nc2ccccc2s1)c1cccs1	0.4	177*	61*	164*	4.2*	249*	121	160*
CC(=O)NC(=S)Nc1sc2c(c1C#N)CCCCC2	0.3	62	72*	167*	1.7	186*	105	90
Cc1cc(/C=C(\C#N)C(=O)Nc2ccccc2F)c(C)[nH]1	0.8	147*	15	172*	5.5*	235*	141*	116*
Cn1nnc2cc(C(=O)Nc3ccc4ccccc4c3)ccc21	0.8	130	18	154*	4.3*	242*	138*	98
